Reference: ChEMBL document CHEMBL1667804, “Design and synthesis of caffeoyl-anilides as portmanteau inhibitors of HIV-1 integrase and CCR5” (Bioorg Med Chem, 2011)
Calls of active or inactive are those of the source. The rule behind the calls is not given here.

How the values were obtained:
[1] = tested on: Human immunodeficiency virus 1; assay: Antiviral activity against HIV1 NL4.3 infected in human CEM-GFP T cells assessed as inhibition of p24 antigen production at highest non cytotoxic concentration after 7 days by ELISA; type: functional, CCRF-CEM
Summary of the method: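 HIV-1 NL4.3 infection of CEM-GFP cells at MOI 0.05, with compound at the highest noncytotoxic concentration (95% viability in MTT) for 7 days. p24 in day-7 supernatant measured by capture ELISA. Reported as % decrease versus untreated infected cells. Preliminary screen by GFP microfluorometry.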

[2] = tested on: Human immunodeficiency virus 1; assay: Antiviral activity against HIV1 NL4.3 infected in human CEM-GFP T cells assessed as inhibition of p24 antigen production after 7 days by ELISA; type: functional, organism-based; settings: Human immunodeficiency virus 1, NL4.3, CCRF-CEM, 168 h
Summary of the method: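 CEM-GFP cells infected with HIV-1 NL4.3 at MOI 0.05, then cultured with compound for up to 7 days after infection. Day-7 supernatant p24 measured by antigen-capture ELISA. EC50 is the concentration giving 50% inhibition of virus production against untreated infected cells (n = 3). AZT positive control.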

[3] = Cytotoxicity against human CEM-GFP cells after 48 hrs by MTT assay; type: cell-based, CCRF-CEM
Summary of the method: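 MTT assay in CEM-GFP cells (2 × 10^4/well), 48 h exposure over a range of concentrations, with untreated and vehicle controls. Formazan dissolved and read at 540 nm. CC50 is the concentration giving 50% cytotoxicity in uninfected cells (n = 3).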

[4] = biological target: Human immunodeficiency virus type 1 reverse transcriptase (Human immunodeficiency virus 1) (UniProt Q72547); assay: Inhibition of HIV1 reverse transcriptase
[5] = Cytotoxicity against human CEM-GFP cells assessed as highest non cytotoxic concentration after 48 hrs by MTT assay; type: cell-based, CCRF-CEM; settings: read-out: MNCC
Summary of the method: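 Viability by MTT in CEM-GFP cells after 48 h, absorbance at 540 nm. Viability first measured at three concentrations, then further dilutions made to find the concentration giving 95% viability.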

[6] = biological target: Human immunodeficiency virus type 1 integrase (Human immunodeficiency virus 1) (UniProt Q7ZJM1); assay: Inhibition of full-length recombinant HIV1 integrase at 20 ug/ml
Summary of the method: (§1)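 Kit ELISA-type strand-transfer assay. Biotin end-labelled double-stranded HIV-1 LTR U5 donor oligo bound on streptavidin plates, then full-length recombinant HIV-1 integrase loaded. Compound added, followed by a 3′-end-modified double-stranded target oligo. Screened at 20 µg/mL, IC50 determined in µg/mL and converted to molar. Sodium azide positive control.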

[7] = Therapeutic index, ratio of CC50 for human CEM-GFP cells to EC50 for HIV1 NL4.3; type: cell-based; settings: read-out: Ratio CC50/EC50
[8] = biological target: Human immunodeficiency virus type 1 integrase (Human immunodeficiency virus 1, UniProt Q7ZJM1); assay: Inhibition of full-length recombinant HIV1 integrase; summary of the method: as §1
[9] = tested on: Human immunodeficiency virus 1; assay: Antiviral activity against R5 tropic HIV1 IndieC infected in human TZM-bl cells expressing CD4, CCR5 and CXCR4 assessed as inhibition of virus entry at highest non cytotoxic concentration after 48 hrs by luciferase assay; type: functional
Summary of the method: (§2)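 TZM-bl cells (10^4/well) seeded and left overnight at 37 °C. Compound added in DMEM/10% FBS for 1 h, then cells washed and infected for 4 h with IndieC (R5) or IIIB (X4).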

[10] = tested on: Human immunodeficiency virus 1; assay: Antiviral activity against X4 tropic HIV1 3B infected in human TZM-bl cells expressing CD4, CCR5 and CXCR4 assessed as inhibition of virus entry at highest non cytotoxic concentration after 48 hrs by luciferase assay; type: functional; summary of the method: as §2
[11] = biological target: Human immunodeficiency virus type 1 integrase (Human immunodeficiency virus 1) (UniProt Q7ZJM1); settings: 5 ug/ml

Sequence of Human immunodeficiency virus type 1 integrase (Human immunodeficiency virus 1) (Q7ZJM1 as listed by the source): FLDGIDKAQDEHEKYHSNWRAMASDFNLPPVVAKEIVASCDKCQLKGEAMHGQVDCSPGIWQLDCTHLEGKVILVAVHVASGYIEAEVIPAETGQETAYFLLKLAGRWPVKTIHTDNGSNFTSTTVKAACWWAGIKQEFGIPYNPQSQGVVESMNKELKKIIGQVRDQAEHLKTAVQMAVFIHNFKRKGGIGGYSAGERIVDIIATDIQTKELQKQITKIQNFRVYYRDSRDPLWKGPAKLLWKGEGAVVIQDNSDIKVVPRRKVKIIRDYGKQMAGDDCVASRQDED
Sequence of Human immunodeficiency virus type 1 integrase (Q7ZJM1 whole entry): as the sequence (Q7ZJM1 as listed by the source) above

EC50 [2] | Activity [4] | inhibition [6] | IC50 [8] | SMILES | inhibition (INH) [1] | CC50 at 48 h [3] | MNTC at 48 h [5] | selectivity ratio [7] | inhibition (INH) [9] | inhibition (INH) [10] | inhibition [11]
 | inactive |  |  | O=C(/C=C/c1ccc(O)c(O)c1)c1ccc(NC(=O)c2ccc(F)cc2F)cc1 | 16% |  | 6300 nM |  |  |  | 
1.9 µM | inactive | 66.8% | 25.2 µM | COc1ccc(C(=O)Nc2ccc(C(=O)/C=C/c3ccc(O)c(O)c3)cc2)cc1 | 92.4% | 32.3 µM | 6400 nM | 17.4 | 55.8% | 0% | 
0.9 µM | inactive | 66.5% | 44.6 µM | O=C(Cc1cccs1)Nc1ccc(C(=O)/C=C/c2ccc(O)c(O)c2)cc1 | 71.6% | 51.4 µM | 2600 nM | 59.1 | 52.9% | 0% | 
 | inactive |  |  | O=C(/C=C/c1ccc(O)c(O)c1)c1ccc(NC(=O)c2ccc3ccccc3c2)cc1 | 0% |  | 2400 nM |  |  |  | 
 | inactive |  |  | CC(=O)Nc1ccc(C(=O)/C=C/c2ccc(O)c(O)c2)cc1 | 0% |  | 1700 nM |  |  |  | 
1.6 µM | inactive | 56% | 50.2 µM | O=C(/C=C/c1ccc(O)c(O)c1)c1ccc(NC(=O)c2ccccc2)cc1 | 73% | 20.3 µM | 2800 nM | 13 | 58.6% | 27.8% | 
 | inactive |  |  | O=C(/C=C/c1ccc(O)c(O)c1)c1ccc(NC(=O)c2ccco2)cc1 | 24.2% |  | 2900 nM |  |  |  | 
4.2 µM | inactive | 67.7% | 36.8 µM | O=C(/C=C/c1ccc(O)c(O)c1)c1ccc(NC(=O)C23C[C@H]4C[C@@H](C2)C[C@@H](C3)C4)cc1 | 86.1% | 13.5 µM | 6000 nM | 3.2 | 59.6% | 0% | 
 | inactive |  |  | CC(C)CC(=O)Nc1ccc(C(=O)/C=C/c2ccc(O)c(O)c2)cc1 | 0% |  | 1400 nM |  |  |  | 
 | inactive |  |  | CC(C)C(=O)Nc1ccc(C(=O)/C=C/c2ccc(O)c(O)c2)cc1 | 0% |  | 1500 nM |  |  |  | 
1.6 µM | inactive | 74% | 28.5 µM | O=C(/C=C/c1ccc(O)c(O)c1)c1ccc(NC(=O)c2ccc(F)c(F)c2)cc1 | 77.6% | 15.7 µM | 2500 nM | 9.8 | 71.5% | 0% | 
 | inactive |  |  | O=C(/C=C/c1ccc(O)c(O)c1)c1ccc(NC(=O)c2ccc(C(F)(F)F)cc2F)cc1 | 10.9% |  | 2200 nM |  |  |  | 
 | inactive |  |  | O=C(/C=C/c1ccc(O)c(O)c1)c1ccc(NC(=O)c2cccs2)cc1 | 0% |  | 2700 nM |  |  |  | 
 | inactive |  |  | Nc1ccc(C(=O)/C=C/c2ccc(O)c(O)c2)cc1 | 0% |  | 3900 nM |  |  |  | 

SMILES | EC50 [2] | Activity [4] | inhibition [6] | IC50 [8] | inhibition (INH) [1] | CC50 at 48 h [3] | MNTC at 48 h [5] | selectivity ratio [7] | inhibition (INH) [9] | inhibition (INH) [10] | inhibition [11]
Cc1cn([C@H]2C[C@H](N=[N+]=[N-])[C@@H](CO)O2)c(=O)[nH]c1=O [ZIDOVUDINE] | 1.1 µM | inactive |  |  | 89.8% | 24.1 µM | 5000 nM |  |  |  | 
[N-]=[N+]=[N-] [SODIUM AZIDE] |  | inactive |  | 1.2 µM |  |  |  |  |  |  | 98.8%
